Reference: article PMC4818360 (Iranian Journal of Basic Medical Sciences, 2016)

Legend:
[1] = DPPH free radical scavenging assay; conditions: methanolic solutions, 30 min, 517 nm, mean ± SD (n = 3)
Outline: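 DPPH stock (60 μM in methanol), 1 ml, mixed with 1 ml of test compound or standard at 0.0125, 0.025, 0.05, 0.1 and 0.2 mg/ml. Shaken, left 30 min, then read at 517 nm. Scavenging % = (Ac−At)/Ac×100, where the control holds all reagents except the compound. BHT was the standard. IC50 came from logarithmic non-linear regression; three replicates.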

[2] = Hydrogen peroxide scavenging assay; conditions: at 0.312 mg/ml, 20 min, 230 nm, mean ± SD (n = 3)
Outline: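 H2O2 was made at 40 mM in saline phosphate buffer, pH 7.4, and its level checked at 230 nm. 100 μl of methanolic test compound or standard solution (0.312 mg/ml) went into 2 ml of H2O2 solution. A230 was read after 20 min against a blank of compound in buffer without H2O2. Scavenging % = (Ac−At)/Ac×100. BHT and gallic acid were standards; three replicates.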

[3] = target: mushroom tyrosinase (EC 1.14.18.1) (Agaricus bisporus, UniProt C7FF04); assay: biochemical
Chain of mushroom tyrosinase (EC 1.14.18.1) (C7FF04 1-392): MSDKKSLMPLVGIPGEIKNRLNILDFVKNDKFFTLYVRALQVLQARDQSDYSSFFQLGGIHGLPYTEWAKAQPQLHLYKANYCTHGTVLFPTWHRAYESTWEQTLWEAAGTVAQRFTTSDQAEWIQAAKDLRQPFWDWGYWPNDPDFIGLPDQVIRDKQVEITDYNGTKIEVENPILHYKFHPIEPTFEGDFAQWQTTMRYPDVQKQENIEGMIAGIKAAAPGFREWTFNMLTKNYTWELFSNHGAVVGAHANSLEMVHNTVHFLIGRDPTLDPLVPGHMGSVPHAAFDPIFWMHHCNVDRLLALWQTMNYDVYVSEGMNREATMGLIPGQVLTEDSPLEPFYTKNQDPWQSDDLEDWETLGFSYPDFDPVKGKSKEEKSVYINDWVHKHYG

| IC50 values for DPPH [1] [µg/mL] | IC50 [3] [µM] | SMILES | H2O2 Scavenging [2] [%] |
| --- | --- | --- | --- |
| 34.38 ± 1.9 | 404 ± 14 | Cn1cc(O)c(=O)cc1CNc1ccc(O)cc1 [Compound 3, 5-Hydroxy-2-[(4-hydroxyphenylamino)methyl]-1-methylpyridin-4(1H)-one] | 63.70±1.49 |
| 44.62 ± 2.9 | 617 ± 19 | COc1ccc(NCc2cc(=O)c(O)cn2C)cc1 [Compound 2, 5-Hydroxy-2-[(4-methoxyphenylamino)methyl]-1-methylpyridin-4(1H)-one] | 64.97±0.96 |

More lines, now with the values behind:

| SMILES | IC50 values for DPPH [1] [µg/mL] | IC50 [3] [µM] | H2O2 Scavenging [2] [%] |
| --- | --- | --- | --- |
| Cc1cc(C(C)(C)C)c(O)c(C(C)(C)C)c1 [BHT, Butylated hydroxyl toluene, reference compound] | 49.19 ± 1.7 |  | 78.52±1.85 |
| O=C(O)c1cc(O)c(O)c(O)c1 [Galic acid, gallic acid, reference compound] |  |  | 97.39±0.76 |
| O=c1cc(CNc2cccc([N+](=O)[O-])c2)[nH]cc1O [Compound 11, 5-Hydroxy-2-[(3-nitrophenylamino)methyl]pyridin-4(1H)-one] | 25.17 ± 1.8 | 217 ± 9 | 61.77±1.16 |
